In ChEMBL document CHEMBL1154630, “Discovery of colon tumor cell growth inhibitory agents through a combinatorial approach” (Eur J Med Chem, 2010):
pIC50, pKd: −log10 of the molar value.

Legend:
[1] = target: T1, cGMP-inhibited 3',5'-cyclic phosphodiesterase 3A (Homo sapiens, UniProt Q14432); experiment: Inhibition of human recombinant PDE3A at 50 uM by fluorescence polarization assay using cAMP as substrate
[2] = target: T1, cGMP-inhibited 3',5'-cyclic phosphodiesterase 3A; experiment: Inhibition of human recombinant PDE3A at 50 uM by fluorescence polarization assay using cGMP as substrate
HT-29 [3] = experiment: Cytotoxicity against human HT-29 cells at 50 uM after 72 hrs by celltiter glo assay; assay type: functional; details: HT-29, 72 h, read-out: GI
Procedure, shortened: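 HT-29 cells in RPMI 1640 plus 5% FBS, cultures >95% viable by Trypan blue. Seeded at 5000 cells/well and incubated 18–24 h, then exposed to a single 50 μM screening dose in triplicate. Live cells measured by CellTiter-Glo luminescent ATP assay at 72 h; percent growth inhibition reported.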

[4] = target: Baculoviral IAP repeat-containing protein 5 (Homo sapiens, UniProt O15392); experiment: Inhibition of survivin
Chain of Baculoviral IAP repeat-containing protein 5 (O15392 whole entry): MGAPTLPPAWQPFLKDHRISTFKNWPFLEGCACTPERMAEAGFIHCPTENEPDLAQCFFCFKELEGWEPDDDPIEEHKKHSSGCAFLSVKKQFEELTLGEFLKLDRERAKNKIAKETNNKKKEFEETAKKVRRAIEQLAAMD

HT-29 [5] = experiment: Cytotoxicity against human HT-29 cells after 72 hrs by celltiter glo assay; assay type: functional, cell-based; details: HT-29, 72 h
Procedure, shortened: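 HT-29 cells grown in RPMI 1640 with 5% FBS, used only at >95% viability (Trypan blue). 5000 cells/well, left 18–24 h before treatment. Viability read by CellTiter-Glo luminescence (ATP content) 72 h after treatment. IC50 from 8 concentrations, at least four replicates each, fitted to a four-parameter logistic equation.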

[6] = target: T1, cGMP-inhibited 3',5'-cyclic phosphodiesterase 3A; experiment: Inhibition of human recombinant PDE3A by fluorescence polarization assay using cAMP as substrate
[7] = target: T1, cGMP-inhibited 3',5'-cyclic phosphodiesterase 3A; experiment: Inhibition of human recombinant PDE3A by fluorescence polarization assay using cGMP as substrate

T1 sequence (Q14432 whole entry): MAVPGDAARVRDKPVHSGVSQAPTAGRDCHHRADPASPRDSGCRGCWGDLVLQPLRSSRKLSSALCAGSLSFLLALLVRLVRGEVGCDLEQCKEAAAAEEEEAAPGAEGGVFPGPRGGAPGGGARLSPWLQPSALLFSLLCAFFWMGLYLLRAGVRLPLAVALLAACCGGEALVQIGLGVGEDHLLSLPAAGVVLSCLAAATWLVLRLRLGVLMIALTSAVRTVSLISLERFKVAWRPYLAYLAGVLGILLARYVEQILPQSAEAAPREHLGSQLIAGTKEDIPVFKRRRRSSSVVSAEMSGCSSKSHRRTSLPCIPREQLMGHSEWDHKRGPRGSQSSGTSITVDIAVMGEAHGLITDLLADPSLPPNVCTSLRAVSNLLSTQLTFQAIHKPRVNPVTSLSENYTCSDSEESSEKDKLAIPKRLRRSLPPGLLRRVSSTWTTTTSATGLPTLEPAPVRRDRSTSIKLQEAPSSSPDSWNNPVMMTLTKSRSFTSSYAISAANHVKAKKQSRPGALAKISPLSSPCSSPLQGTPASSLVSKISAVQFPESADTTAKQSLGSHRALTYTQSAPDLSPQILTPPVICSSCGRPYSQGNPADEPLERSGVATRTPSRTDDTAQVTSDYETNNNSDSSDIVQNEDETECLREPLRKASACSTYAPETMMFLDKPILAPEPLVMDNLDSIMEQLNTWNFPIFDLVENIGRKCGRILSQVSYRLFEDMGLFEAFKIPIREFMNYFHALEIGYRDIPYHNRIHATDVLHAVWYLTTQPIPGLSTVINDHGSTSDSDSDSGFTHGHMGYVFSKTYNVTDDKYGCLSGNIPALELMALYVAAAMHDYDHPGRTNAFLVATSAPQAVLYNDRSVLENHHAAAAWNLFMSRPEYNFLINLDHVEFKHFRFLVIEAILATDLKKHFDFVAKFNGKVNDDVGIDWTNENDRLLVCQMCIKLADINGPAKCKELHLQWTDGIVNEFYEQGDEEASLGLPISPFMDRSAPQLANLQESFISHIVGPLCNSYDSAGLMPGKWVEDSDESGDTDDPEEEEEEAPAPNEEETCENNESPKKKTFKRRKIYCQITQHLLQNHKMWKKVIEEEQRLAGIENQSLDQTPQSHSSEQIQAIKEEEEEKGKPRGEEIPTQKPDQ

inhibition [1] | inhibition [2] | pIC50 [6] | pIC50 [7] | SMILES | inhibition of growth at 50 µM (HT-29 [3]) | pKd [4] | pIC50 (HT-29 [5])
10% | 8% |  |  | COc1ccccc1-c1cc(-c2ccsc2)[nH]c(=O)c1C#N | 20% |  | 
8% | 0% |  |  | COc1ccc(-c2cc(-c3ccsc3)[nH]c(=O)c2C#N)cc1 | -20% |  | 
21% | 26% |  |  | N#Cc1c(-c2ccccc2O)cc(-c2ccsc2)[nH]c1=N | 44% |  | 
7% | 9% |  |  | N#Cc1c(-c2ccsc2)cc(-c2ccccc2)[nH]c1=O | -10% |  | 
47% |  |  |  | COc1ccccc1-c1cc(-c2ccsc2)[nH]c(=N)c1C#N | 78% |  | 4.46
37% | -10% |  |  | CCOc1ccccc1-c1cc(-c2ccsc2)[nH]c(=N)c1C#N | 92% |  | 5.22
7% | 0% |  |  | CCOc1ccc(-c2cc(-c3ccsc3)[nH]c(=O)c2C#N)cc1 | -1% |  | 
5% | 20% |  |  | CCOc1ccccc1-c1cc(-c2ccsc2)[nH]c(=O)c1C#N | 80% |  | 5.90
5% | 14% |  |  | N#Cc1c(-c2ccc(Cl)cc2)cc(-c2ccsc2)[nH]c1=O |  |  | 
21% | 37% |  |  | N#Cc1c(-c2ccccc2O)cc(-c2ccsc2)[nH]c1=O | 79% |  | 4.34

The next lines start with the molecule.

SMILES | inhibition [1] | inhibition [2] | pIC50 [6] | pIC50 [7] | inhibition of growth at 50 µM (HT-29 [3]) | pKd [4] | pIC50 (HT-29 [5])
N#Cc1c(-c2ccccc2)cc(-c2cc(Br)ccc2O)[nH]c1=O |  |  |  |  |  | 5.24 | 
COc1ccc(OC)c(-c2cc(-c3ccc(Br)cc3)[nH]c(=N)c2C#N)c1 | 20% | 20% |  |  | 95% |  | 5.40
N#Cc1c(-c2ccccc2O)cc(-c2ccccc2Br)[nH]c1=O | 34% | 50% |  |  | 22% |  | 
N#Cc1c(-c2cccc(Cl)c2)cc(-c2ccccc2)[nH]c1=N | 15% | 20% |  |  |  |  | 
N#Cc1c(-c2ccc(Cl)cc2)cc(-c2ccsc2)[nH]c1=N | 28% | 45% |  |  | 65% |  | 
COc1ccc(-c2cc(-c3ccc(Br)cc3)[nH]c(=O)c2C#N)c(OC)c1 | 2% | -8% |  |  | 0% |  | 
N#Cc1c(-c2ccsc2)cc(-c2ccccc2)[nH]c1=N | 4% | 0% |  |  | 25% |  | 
CCOc1ccc(-c2cc(-c3ccsc3)[nH]c(=N)c2C#N)cc1 | 55% | 80% | 4.88 | 4.87 | -10% |  | 
N#Cc1c(-c2ccccc2O)cc(-c2cccc(Br)c2)[nH]c1=O | 20% | 45% |  |  | -5% |  | 
N#Cc1c(-c2ccccc2Cl)cc(-c2ccc(Br)cc2)[nH]c1=O | 18% | 36% |  |  | 5% |  | 
N#Cc1c(-c2cccc(Cl)c2)cc(-c2ccc(Br)cc2)[nH]c1=N | 10% | 13% |  |  | 7% |  | 
N#Cc1c(-c2ccccc2Cl)cc(-c2ccc(Br)cc2)[nH]c1=N | 36% | 47% |  |  | -16% |  | 
N#Cc1c(-c2ccccc2O)cc(-c2cccc(Br)c2)[nH]c1=N | 18% | 36% |  |  | 30% |  | 
N#Cc1c(-c2ccccc2O)cc(-c2ccccc2Br)[nH]c1=N | 20% | 40% |  |  | 28% |  | 
N#Cc1c(-c2cccc(Cl)c2)cc(-c2ccccc2)[nH]c1=O | 10% | 24% |  |  | 80% |  | 5.68
N#Cc1c(-c2ccccc2O)cc(-c2ccc(Br)cc2)[nH]c1=O | 10% | 28% |  |  | 94% |  | 4.68
N#Cc1c(-c2cccc(Cl)c2)cc(-c2ccc(Br)cc2)[nH]c1=O | 8% | 21% |  |  | 7% |  | 
COc1ccc(OC)c(-c2cc(-c3ccc(Br)cc3)[nH]c(=O)c2C#N)c1 | 8% | 17% |  |  | 33% |  | 
COc1ccc(-c2cc(-c3ccc(Br)cc3)[nH]c(=N)c2C#N)c(OC)c1 | 25% | 70% |  |  | 2% |  | 
COc1ccc(-c2cc(-c3ccsc3)[nH]c(=N)c2C#N)cc1 | 10% | 30% |  |  | 75% |  | 5.57
N#Cc1c(-c2ccccc2O)cc(-c2ccc(Br)cc2)[nH]c1=N | 22% | 27% |  |  | 23% |  | 
